According to paper PMC12709667 (Journal of Clinical Pharmacology, 2025):
pIC50: −log10 of the molar value. Several values for one entry are separate records, joined by “and”; a condition that tells them apart may be missing. Equal entries are not always repeated.

Legend:
BCRP [1] = target: T1, BCRP (Homo sapiens, UniProt Q9UNQ0); assay: Transporter substrate assessment; format: in vitro ADME
T1 sequence (Q9UNQ0 1-655): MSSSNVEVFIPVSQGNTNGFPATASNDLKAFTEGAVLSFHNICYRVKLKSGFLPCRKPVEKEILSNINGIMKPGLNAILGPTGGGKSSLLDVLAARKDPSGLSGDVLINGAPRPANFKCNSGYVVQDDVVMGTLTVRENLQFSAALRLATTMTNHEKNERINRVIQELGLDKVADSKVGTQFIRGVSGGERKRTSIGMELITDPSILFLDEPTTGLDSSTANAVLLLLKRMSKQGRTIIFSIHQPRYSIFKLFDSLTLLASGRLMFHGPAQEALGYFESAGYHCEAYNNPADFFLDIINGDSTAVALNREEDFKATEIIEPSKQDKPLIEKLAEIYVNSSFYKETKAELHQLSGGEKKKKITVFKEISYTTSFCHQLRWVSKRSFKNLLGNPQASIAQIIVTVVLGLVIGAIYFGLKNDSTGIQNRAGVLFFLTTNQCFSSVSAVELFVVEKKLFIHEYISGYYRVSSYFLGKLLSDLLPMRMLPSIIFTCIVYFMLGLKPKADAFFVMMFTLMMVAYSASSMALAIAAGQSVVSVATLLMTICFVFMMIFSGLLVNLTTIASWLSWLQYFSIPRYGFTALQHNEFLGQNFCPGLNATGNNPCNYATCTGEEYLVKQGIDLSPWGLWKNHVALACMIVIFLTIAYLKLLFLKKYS

CYP2C8 = target: T2, CYP2C8 (Homo sapiens, UniProt P10632); assay: Cytochrome P450 inhibition; format: in vitro ADME
T2 sequence (P10632 1-490): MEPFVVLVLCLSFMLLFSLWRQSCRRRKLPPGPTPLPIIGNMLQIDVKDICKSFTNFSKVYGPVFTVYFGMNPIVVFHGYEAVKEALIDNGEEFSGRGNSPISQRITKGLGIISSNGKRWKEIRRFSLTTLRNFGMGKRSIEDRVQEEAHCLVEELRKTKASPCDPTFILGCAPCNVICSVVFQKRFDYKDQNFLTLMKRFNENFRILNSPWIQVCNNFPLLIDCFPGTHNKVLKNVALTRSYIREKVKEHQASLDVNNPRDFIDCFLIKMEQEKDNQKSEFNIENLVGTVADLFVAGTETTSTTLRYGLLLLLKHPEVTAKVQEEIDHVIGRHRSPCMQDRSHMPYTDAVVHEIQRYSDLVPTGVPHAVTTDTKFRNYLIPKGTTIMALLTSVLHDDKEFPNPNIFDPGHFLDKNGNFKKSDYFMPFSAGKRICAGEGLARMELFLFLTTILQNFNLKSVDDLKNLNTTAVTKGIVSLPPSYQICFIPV

[2] = First-in-human study, multiple ascending dose; format: in vivo; conditions: for half-life: human, plasma, oral
UGT1A1 [3] = target: T3, UGT1A1 (Homo sapiens, UniProt P22309); assay: DDI perpetrator study: dolutegravir probe; format: in vivo; conditions: miricorilant 400 mg once daily as perpetrator
T3 sequence (P22309 26-533): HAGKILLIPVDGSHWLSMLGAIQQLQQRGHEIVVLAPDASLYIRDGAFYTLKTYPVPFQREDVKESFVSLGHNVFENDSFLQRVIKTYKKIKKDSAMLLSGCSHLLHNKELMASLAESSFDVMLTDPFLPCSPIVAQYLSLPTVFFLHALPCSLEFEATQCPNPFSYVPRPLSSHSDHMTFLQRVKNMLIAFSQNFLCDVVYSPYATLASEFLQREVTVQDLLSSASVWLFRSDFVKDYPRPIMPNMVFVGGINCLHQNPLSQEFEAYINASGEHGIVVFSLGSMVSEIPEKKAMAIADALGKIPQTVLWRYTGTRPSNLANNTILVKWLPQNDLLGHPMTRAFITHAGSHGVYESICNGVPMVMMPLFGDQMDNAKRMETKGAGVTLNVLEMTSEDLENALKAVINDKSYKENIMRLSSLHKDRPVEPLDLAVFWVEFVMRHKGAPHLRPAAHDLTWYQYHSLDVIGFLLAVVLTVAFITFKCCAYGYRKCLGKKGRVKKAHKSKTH

BCRP [4] = target: T1, BCRP; assay: ABC transporter inhibition, inside-out vesicles; format: in vitro ADME
In short: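 Inhibition of human BCRP transport was measured in inside-out membrane vesicles prepared from cells overexpressing the human ABC transporter.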

[5] = In vitro blood/plasma partitioning; format: in vitro ADME; conditions: rat, whole blood
In short: (§1)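 Test compound was added to rat, monkey or human whole blood and incubated, then centrifuged to obtain plasma. The plasma concentration was measured by LC-MS. It was compared with the concentration in directly spiked plasma of the same species.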

[6] = Quantitative whole-body autoradiography tissue distribution in mice; format: in vivo, mouse; conditions: for association of radioactivity with melanin: pigmented mice
In short: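 Quantitative whole-body autoradiography after dosing with [14C]-labelled test compound, in non-pigmented (albino) and partially pigmented C57 mice. Frozen carcasses were sectioned and imaged at timepoints from 1 h to 168 h postdose to measure tissue radioactivity. Melanin-containing tissues (skin, uveal tract) were included.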

28-day toxicology study = format: in vivo, monkey; conditions: monkeys
Human [14C] ADME study = format: in vivo
CYP2C9 = CYP2C9 (Homo sapiens, UniProt P11712); assay: DDI perpetrator study: tolbutamide probe; format: in vivo; conditions: miricorilant 400 mg once daily as perpetrator
Sequence of CYP2C9 (P11712 whole entry): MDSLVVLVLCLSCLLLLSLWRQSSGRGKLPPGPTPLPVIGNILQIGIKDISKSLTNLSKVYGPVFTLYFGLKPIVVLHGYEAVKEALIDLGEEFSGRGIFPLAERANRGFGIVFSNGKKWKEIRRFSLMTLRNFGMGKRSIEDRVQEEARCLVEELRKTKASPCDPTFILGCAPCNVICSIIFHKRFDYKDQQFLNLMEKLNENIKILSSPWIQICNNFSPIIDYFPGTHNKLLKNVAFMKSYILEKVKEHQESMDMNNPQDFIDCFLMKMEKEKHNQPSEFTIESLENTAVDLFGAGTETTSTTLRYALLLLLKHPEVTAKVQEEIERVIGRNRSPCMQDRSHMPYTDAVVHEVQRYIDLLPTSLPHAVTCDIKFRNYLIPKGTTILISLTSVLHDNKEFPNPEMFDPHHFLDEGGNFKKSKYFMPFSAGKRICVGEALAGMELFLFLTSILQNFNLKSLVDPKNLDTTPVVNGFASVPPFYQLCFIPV

UGT1A1 [7] = target: T3, UGT1A1; assay: Phase 2 enzyme substrate assessment; format: in vitro ADME
[8] = 28-day Good Laboratory Practice toxicology study; format: in vivo, mouse; conditions: mice
[9] = In vitro blood/plasma partitioning; format: in vitro ADME; conditions: monkey, whole blood
In short: as §1

CYP2B6 = format: in vitro ADME, human; conditions: up to 10 µM, three donors

SMILES: O=c1[nH]c(=O)c(Cc2cccc(C(F)(F)F)c2)c([C@H]2CC[C@H](c3ccccc3)CC2)[nH]1 [miricorilant]
- Substrate of BCRP (BCRP [1]): not a substrate
- pIC50 (CYP2C8): 5.12
- time dependence of CYP2C8 inhibition (CYP2C8): not time dependent
- average increase in Cmax and AUC0‐last per doubling of the dose ([2]; 150, 450, 900 mg once daily, day 1): 1.92 fold
- half-life [2]: ~20 h
- half-life ([2]; 150 mg): 21.6 h
- half-life ([2]; 450 mg): 21.2 h
- half-life ([2]; 900 mg): 19.4 h
- accumulation ratio for Cmax ([2]; repeated daily dosing (Discussion/Conclusions)): ≈ 1.5 fold
- clinical inhibition of UGT1A1 (UGT1A1 [3]): does not inhibit
- pIC50 (BCRP [4]): 6.32
- blood plasma ratio [5]: 0.84
- radioactivity in the lens of the eye ([6]; albino mice): not present at quantifiable levels
- radioactivity in the brain and spinal cord ([6]; albino mice, 4 and 8 h): low levels
- time of peak tissue concentration of radioactivity ([6]; albino mice, majority of tissues (pancreas, liver, gall bladder etc.)): 4 h
- radioactivity in the liver ([6]; mice): high concentrations
- association of radioactivity with melanin [6]: no long‐term association
- association of radioactivity with melanin ([6]; listed as [^14C]‐miricorilant): no affinity
- adverse effects in 28‐day toxicology study (28-day toxicology study): No adverse effects
- administered radioactivity recovered in excreta (Human [14C] ADME study; 240‐h sampling period, mean ± SD): 93.68 ± 1.63%
- administered dose recovered in urine (Human [14C] ADME study; human, 150 mg oral solution): 4.56%
- total radioactivity recovered in feces (Human [14C] ADME study; human, 150 mg oral solution): 89.12% and 89.12 ± 1.16%
- Cmax (Human [14C] ADME study; male, human, plasma, po, 150 mg): 343 ng/mL
- administered radioactivity eliminated (Human [14C] ADME study; within the first 48 h post dose): 19.28 ± 9.01%
- clinical inhibition of CYP2C9 (CYP2C9): does not inhibit
- Substrate of UGT1A1 (UGT1A1 [7]): not a substrate
- adverse effects in 28‐day toxicology study [8]: No adverse effects
- blood plasma ratio [9]: 0.83
- induction of CYP2B6 (CYP2B6): no induction
